Measurements reported in ChEMBL document CHEMBL1123459, “Synthesis and dopaminergic binding of 2-aryldopamine analogues: phenethylamines, 3-benzazepines, and 9-(aminomethyl)fluorenes” (J Med Chem, 1986).

How the values were obtained:
[1] = biological target: D(2) dopamine receptor (Bos taurus) (UniProt P20288); assay: Compound was tested for inhibition of [3H]spiroperidol binding against Dopamine receptor D2 at 10e-5 M; IA= Inactive
D(1A) dopamine receptor [2] = biological target: T1, D(1A) dopamine receptor (Rattus norvegicus, UniProt P18901); assay: Displacement of [3H]fenoldopam from Dopamine receptor D1 of rat striatum membranes; assay type: cell membranes, Membrane
[3] = biological target: D(2) dopamine receptor (Bos taurus) (UniProt P20288); assay: Compound was tested for inhibition of [3H]spiroperidol binding against Dopamine receptor D2 at 10e-5 M
D(2) dopamine receptor = D(2) dopamine receptor (Bos taurus, UniProt P20288); assay: Compound was tested for inhibition of [3H]spiroperidol binding against Dopamine receptor D2
Summary of the method: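 Washed bovine anterior pituitary membranes (500 μg protein) incubated 20 min at 37 °C with 0.2–0.3 nM [3H]spiroperidol in Tris-HCl pH 7.4, MgSO4, 2 mM EDTA, 0.1% ascorbate.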

D(1A) dopamine receptor [4] = biological target: T1, D(1A) dopamine receptor; assay: Compound was tested for binding affinity against dDopamine receptor D1 using [3H]fenoldopam as a radioligand

T1 sequence (P18901 whole entry): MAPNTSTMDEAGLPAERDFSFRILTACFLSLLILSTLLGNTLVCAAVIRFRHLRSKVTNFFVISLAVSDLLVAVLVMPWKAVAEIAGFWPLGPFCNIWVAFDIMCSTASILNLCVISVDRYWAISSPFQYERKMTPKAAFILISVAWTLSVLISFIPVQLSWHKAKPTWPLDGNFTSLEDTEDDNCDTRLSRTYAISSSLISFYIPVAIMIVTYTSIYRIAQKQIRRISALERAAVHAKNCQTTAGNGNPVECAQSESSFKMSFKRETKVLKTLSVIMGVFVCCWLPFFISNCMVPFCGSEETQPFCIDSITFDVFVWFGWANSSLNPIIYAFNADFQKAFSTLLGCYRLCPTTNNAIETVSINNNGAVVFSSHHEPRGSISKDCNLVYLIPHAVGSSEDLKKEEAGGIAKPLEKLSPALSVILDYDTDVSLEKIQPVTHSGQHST
Chain of D(2) dopamine receptor (Bos taurus) (P20288 whole entry): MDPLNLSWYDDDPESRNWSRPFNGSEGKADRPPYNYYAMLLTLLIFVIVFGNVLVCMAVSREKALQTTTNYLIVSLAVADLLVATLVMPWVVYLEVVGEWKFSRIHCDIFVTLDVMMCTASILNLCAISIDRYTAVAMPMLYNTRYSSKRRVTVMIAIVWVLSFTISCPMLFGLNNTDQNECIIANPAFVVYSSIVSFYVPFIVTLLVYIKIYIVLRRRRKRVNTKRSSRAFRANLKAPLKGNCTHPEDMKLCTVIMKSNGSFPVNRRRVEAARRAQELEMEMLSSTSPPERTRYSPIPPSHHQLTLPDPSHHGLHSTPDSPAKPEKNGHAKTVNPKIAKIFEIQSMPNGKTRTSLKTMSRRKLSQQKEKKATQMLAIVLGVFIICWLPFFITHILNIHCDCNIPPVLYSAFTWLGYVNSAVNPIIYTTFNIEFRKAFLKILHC
Chain of D(2) dopamine receptor (P20288 whole entry): as above

Row | SMILES | inhibition [1] [%] | Ki (D(1A) dopamine receptor [2]) [nM] | inhibition [3] [%] | Ki (D(2) dopamine receptor) [nM] | Ki (D(1A) dopamine receptor [4]) [nM]
1 | NCCc1ccc(O)c(O)c1-c1ccccc1 | < 20 | 1500 | – | – | –
2 | NCC1c2ccccc2-c2c1ccc(O)c2O (stereo unspecified) | – | 380 | 20 | – | –
3 | Oc1c(O)c(-c2ccccc2)c2c(c1Cl)CCNCC2 | – | 700 | 27 | – | –
4 | NCC1c2cc(O)ccc2-c2c1ccc(O)c2O (stereo unspecified) | – | 43 | – | 5740 | –
5 | Oc1ccc(-c2c(O)c(O)cc3c2CCNCC3)cc1 | < 20 | > 3000 | – | – | –
6 | CCCN(CCC)CCc1ccc(O)c(O)c1-c1ccccc1 | – | 1940 | 29 | – | –
7 | CCCN(CCC)CCc1ccc(O)c(O)c1-c1ccc(O)cc1 | – | 1740 | – | 1800 | –
8 | Oc1cc2c(cc1O)CCNCC2 | – | – | – | – | 970
9 | Oc1ccc(-c2c(O)c(O)c(Cl)c3c2CCNCC3)cc1 | < 20 | 1630 | – | – | –
10 | NCCc1ccc(O)c(O)c1-c1ccc(O)cc1 | < 20 | 1650 | – | – | –
11 | Oc1cc2c(c(-c3ccccc3)c1O)CCNCC2 | < 20 | 1790 | – | – | –
